ChEMBL document CHEMBL3632575, “Structure-Activity Relationships of the Peptide Kappa Opioid Receptor Antagonist Zyklophin” (J Med Chem, 2015)
Activity calls are given as the source filed them. No cut-off for these calls is given here.

Assays:
[1] = molecular target: Kappa-type opioid receptor (Homo sapiens) (UniProt P41145); assay: Agonist activity at kappa-opioid receptor (unknown origin) at 10 uM after 90 mins by [35S]GTPgammaS binding assay; type: functional
Summary of the method: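 KOR-containing membranes were incubated in duplicate with [35S]GTPγS (0.1–0.2 nM) and 10 µM peptide for 90 min at 22 °C in 50 mM HEPES, pH 7.4. Specific binding is total minus binding with 3 µM unlabeled GTPγS. Efficacy is expressed relative to the full agonist Dyn A(1-13)NH2, from at least two independent experiments.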

[2] = molecular target: Kappa-type opioid receptor (Homo sapiens) (UniProt P41145); assay: Antagonist activity at kappa-opioid receptor (unknown origin) assessed as inhibition of DynA(1-13)-induced [35S]-GTPgammaS binding after 90 mins; type: functional
Summary of the method: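 Antagonism was measured in a [35S]GTPγS (0.1–0.2 nM) binding assay on KOR membranes, run in duplicate for 90 min at 22 °C in 50 mM HEPES, pH 7.4, with Dyn A(1-13)NH2 as the stimulating agonist. Specific binding is total minus binding with 3 µM GTPγS. KB was derived by Schild analysis from shifts of the agonist concentration-response curve, averaged over 2–5 independent experiments, with 95% confidence intervals.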

Rattus norvegicus = organism: Rattus norvegicus; assay: Selectivity ratio, ratio of Ki for rat mu-opioid receptor to Ki for rat kappa-opioid receptor
Mu-type opioid receptor = Mu-type opioid receptor (Rattus norvegicus, UniProt P33535); assay: Displacement of [3H]DAMGO from rat mu-opioid receptor expressed in CHO cells after 90 mins by scintillation counter; type: cell-based
Mu-type opioid receptor, sequence (P33535 whole entry): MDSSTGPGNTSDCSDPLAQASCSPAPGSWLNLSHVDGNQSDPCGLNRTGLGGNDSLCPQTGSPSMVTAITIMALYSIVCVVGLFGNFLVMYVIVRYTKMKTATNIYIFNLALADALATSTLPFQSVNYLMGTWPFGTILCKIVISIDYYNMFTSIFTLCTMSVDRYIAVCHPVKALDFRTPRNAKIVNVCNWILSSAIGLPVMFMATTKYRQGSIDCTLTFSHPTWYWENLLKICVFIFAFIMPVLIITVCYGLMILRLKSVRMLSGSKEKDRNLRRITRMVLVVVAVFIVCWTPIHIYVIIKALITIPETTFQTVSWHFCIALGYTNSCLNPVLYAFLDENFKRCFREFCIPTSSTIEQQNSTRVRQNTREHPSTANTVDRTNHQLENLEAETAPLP
Summary of the method: (§1)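 Membranes from CHO cells stably expressing cloned rat KOR or MOR were incubated in triplicate with test peptide at 0.1 nM–10 µM for 90 min at 22 °C in 50 mM Tris, pH 7.4. […] Nonspecific binding was set with 10 µM unlabeled Dyn A(1-13)NH2 (KOR) or DAMGO (MOR). Ki is the mean ± S.E.M. of at least three independent experiments.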

[3] = molecular target: Kappa-type opioid receptor (Rattus norvegicus, UniProt P34975); assay: Displacement of [3H]diprenorphine from rat kappa-opioid receptor expressed in CHO cells after 90 mins by scintillation counter; type: cell-based; summary of the method: as §1
Kappa-type opioid receptor, sequence (P34975 whole entry): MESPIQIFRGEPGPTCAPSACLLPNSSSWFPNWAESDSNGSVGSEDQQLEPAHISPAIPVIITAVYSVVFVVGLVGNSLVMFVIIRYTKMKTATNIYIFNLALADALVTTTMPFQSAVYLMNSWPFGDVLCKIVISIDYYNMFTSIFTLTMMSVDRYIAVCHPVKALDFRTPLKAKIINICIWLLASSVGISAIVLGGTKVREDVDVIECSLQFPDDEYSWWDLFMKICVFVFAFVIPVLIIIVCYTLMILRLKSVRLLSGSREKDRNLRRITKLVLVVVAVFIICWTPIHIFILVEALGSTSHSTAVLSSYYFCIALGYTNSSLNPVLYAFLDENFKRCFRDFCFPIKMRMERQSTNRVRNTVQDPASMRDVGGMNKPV

[4] = molecular target: Kappa-type opioid receptor (Rattus norvegicus) (UniProt P34975); assay: Displacement of [3H]diprenorphine from rat kappa-opioid receptor expressed in CHO cells after 90 mins by scintillation counter relative to zyklophin; type: cell-based
Kappa-type opioid receptor (Rattus norvegicus), sequence (P34975 whole entry): as above

[5] = Retention time of the compound by RP-HPLC; type: physicochemical
Summary of the method: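 Analytical RP-HPLC on a C18 column (5 µ, 300 Å, 4.6 × 50 mm). System 1: 5–50% acetonitrile in water, both with 0.1% TFA, over 45 min at 1 mL/min. System 2: 15–60% methanol/0.1% TFA over 45 min at 1.0 mL/min. System 3: 1–21% acetonitrile against aqueous 0.09 M TEAP, pH 2.5, over 40 min.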

Kappa-type opioid receptor (Homo sapiens), sequence (P41145 whole entry): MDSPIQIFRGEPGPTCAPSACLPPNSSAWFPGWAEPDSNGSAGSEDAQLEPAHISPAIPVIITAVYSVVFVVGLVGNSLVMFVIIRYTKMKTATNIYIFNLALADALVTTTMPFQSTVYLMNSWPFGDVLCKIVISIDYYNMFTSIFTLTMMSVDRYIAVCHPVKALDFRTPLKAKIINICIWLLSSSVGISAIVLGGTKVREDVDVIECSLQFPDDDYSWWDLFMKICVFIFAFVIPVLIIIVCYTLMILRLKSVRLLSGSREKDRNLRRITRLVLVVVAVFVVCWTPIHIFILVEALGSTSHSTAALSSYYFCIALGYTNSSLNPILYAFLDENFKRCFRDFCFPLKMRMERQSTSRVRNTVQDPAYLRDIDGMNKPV

| SMILES | Activity [1] | other results |
| --- | --- | --- |
| N=C(N)NCCC[C@@H]1NC(=O)[C@H](CCCNC(=N)N)NC(=O)[C@H](NC(=O)[C@H](Cc2ccccc2)NC(=O)CNC(=O)CNC(=O)[C@H](Cc2ccc(O)cc2)NCCc2ccccc2)CC(=O)NC[C@@H](C(=O)N[C@@H](CCCNC(=N)N)C(=O)N2CCC[C@H]2C(=O)N[C@@H](CCCCN)C(N)=O)NC1=O | Active | – |
| C[C@@H]1NC(=O)[C@H](NC(=O)[C@H](Cc2ccccc2)NC(=O)CNC(=O)CNC(=O)[C@H](Cc2ccc(O)cc2)NCc2ccccc2)CC(=O)NC[C@@H](C(=O)N[C@@H](CCCNC(=N)N)C(=O)N2CCC[C@H]2C(=O)N[C@@H](CCCCN)C(N)=O)NC(=O)[C@H](CCCNC(=N)N)NC1=O | inactive | – |
| C[C@@H]1NC(=O)[C@H](CCCNC(=N)N)NC(=O)[C@H](NC(=O)[C@H](Cc2ccccc2)NC(=O)CNC(=O)CNC(=O)[C@H](Cc2ccc(O)cc2)NCc2ccccc2)CC(=O)NCC(C(=O)N[C@@H](CCCNC(=N)N)C(=O)N2CCC[C@H]2C(=O)N[C@@H](CCCCN)C(N)=O)NC1=O (some centres undefined) | inactive | Activity [2]: inactive |
| C[C@H](NC(=O)CNC(=O)CNC(=O)[C@H](Cc1ccc(O)cc1)NCc1ccccc1)C(=O)N[C@@H]1CC(=O)NC[C@@H](C(=O)N[C@@H](CCCNC(=N)N)C(=O)N2CCC[C@H]2C(=O)N[C@@H](CCCCN)C(N)=O)NC(=O)[C@H](CCCNC(=N)N)NC(=O)[C@H](CCCNC(=N)N)NC1=O | inactive | – |
| CC1NC(=O)C[C@@H](NC(=O)[C@H](Cc2ccccc2)NC(=O)CNC(=O)CNC(=O)[C@H](Cc2ccc(O)cc2)NCc2ccccc2)C(=O)N[C@@H](CCCNC(=N)N)C(=O)N[C@@H](CCCNC(=N)N)C(=O)NC1C(=O)N[C@@H](CCCNC(=N)N)C(=O)N1CCC[C@H]1C(=O)N[C@@H](CCCCN)C(N)=O (some centres undefined) | Active | Ratio Ki (Rattus norvegicus): 8 |
| N=C(N)NCCC[C@@H]1NC(=O)[C@H](CCCNC(=N)N)NC(=O)[C@H](NC(=O)[C@H](Cc2ccccc2)NC(=O)CNC(=O)CNC(=O)[C@H](Cc2ccc(O)cc2)NC(=O)c2ccccc2)CC(=O)NC[C@@H](C(=O)N[C@@H](CCCNC(=N)N)C(=O)N2CCC[C@H]2C(=O)N[C@@H](CCCCN)C(N)=O)NC1=O | Active | – |
| N=C(N)NCCC[C@@H]1NC(=O)[C@H](CCCNC(=N)N)NC(=O)[C@H](NC(=O)[C@H](Cc2ccccc2)NC(=O)CNC(=O)CNC(=O)[C@H](Cc2ccc(O)cc2)NCc2ccccc2)CC(=O)NCCC[C@@H](C(=O)N[C@@H](CCCNC(=N)N)C(=O)N2CCC[C@H]2C(=O)N[C@@H](CCCCN)C(N)=O)NC1=O | Active | – |
| CC[C@H](C)[C@H](NC(=O)[C@H](CCCNC(=N)N)NC(=O)[C@H](CCCNC(=N)N)NC(=O)[C@@H](CC(N)=O)NC(=O)[C@H](Cc1ccccc1)NC(=O)CNC(=O)CNC(=O)[C@H](Cc1ccc(O)cc1)NCc1ccccc1)C(=O)N[C@@H](CCCNC(=N)N)C(=O)N1CCC[C@H]1C(=O)N[C@@H](CCCCN)C(N)=O | – | Ki (Mu-type opioid receptor): 2440 nM; Ki [3]: 412 nM; Ratio Ki (Rattus norvegicus): 6; fold change (FC) [4]: 0.23 |
| N=C(N)NCCC[C@@H]1NC(=O)[C@H](CCCNC(=N)N)NC(=O)[C@H](NC(=O)[C@H](Cc2ccccc2)NC(=O)CNC(=O)CNC(=O)[C@H](Cc2ccc(O)cc2)NCC2CC2)CC(=O)NC[C@@H](C(=O)N[C@@H](CCCNC(=N)N)C(=O)N2CCC[C@H]2C(=O)N[C@@H](CCCCN)C(N)=O)NC1=O | Active | – |
| N=C(N)NCCC[C@@H]1NC(=O)[C@H](CCCNC(=N)N)NC(=O)[C@H](NC(=O)[C@H](Cc2ccccc2)NC(=O)CNC(=O)CNC(=O)[C@@H](Cc2ccc(O)cc2)NCc2ccccc2)CC(=O)NC[C@@H](C(=O)N[C@@H](CCCNC(=N)N)C(=O)N2CCC[C@H]2C(=O)N[C@@H](CCCCN)C(N)=O)NC1=O | – | Retention_time [5]: 17.3 min |
| C=CCN[C@@H](Cc1ccc(O)cc1)C(=O)NCC(=O)NCC(=O)N[C@@H](Cc1ccccc1)C(=O)N[C@@H]1CC(=O)NC[C@@H](C(=O)N[C@@H](CCCNC(=N)N)C(=O)N2CCC[C@H]2C(=O)N[C@@H](CCCCN)C(N)=O)NC(=O)[C@H](CCCNC(=N)N)NC(=O)[C@H](CCCNC(=N)N)NC1=O | Active | – |
| CN[C@@H](Cc1ccc(O)cc1)C(=O)NCC(=O)NCC(=O)N[C@@H](Cc1ccccc1)C(=O)N[C@@H]1CC(=O)NC[C@@H](C(=O)N[C@@H](CCCNC(=N)N)C(=O)N2CCC[C@H]2C(=O)N[C@@H](CCCCN)C(N)=O)NC(=O)[C@H](CCCNC(=N)N)NC(=O)[C@H](CCCNC(=N)N)NC1=O | Active | – |
| C[C@H](NC(=O)[C@@H]1CNC(=O)C[C@@H](NC(=O)[C@H](Cc2ccccc2)NC(=O)CNC(=O)CNC(=O)[C@H](Cc2ccc(O)cc2)NCc2ccccc2)C(=O)N[C@@H](CCCNC(=N)N)C(=O)N[C@@H](CCCNC(=N)N)C(=O)N1)C(=O)N1CCC[C@H]1C(=O)N[C@@H](CCCCN)C(N)=O | inactive | – |
| C[C@H](NCc1ccccc1)C(=O)NCC(=O)NCC(=O)N[C@@H](Cc1ccccc1)C(=O)N[C@@H]1CC(=O)NC[C@@H](C(=O)N[C@@H](CCCNC(=N)N)C(=O)N2CCC[C@H]2C(=O)N[C@@H](CCCCN)C(N)=O)NC(=O)[C@H](CCCNC(=N)N)NC(=O)[C@H](CCCNC(=N)N)NC1=O | inactive | – |
